From PubChem BioAssay
Unmarked numbers belong to inactive results. Records with an inconclusive call do not appear. The source made the active and inactive calls.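 Rule for the calls, unless noted: active = viability increase at or above a cutoff of the median across tested compounds plus 3 SD (cut at about 8.5% in these data, passing the limit was not always enough); inconclusive = some gains above the cutoff, reason not given; inactive = the rest.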

Experiments:
[1] = OD615 S. cerevisiae growth inhibition, permissive medium, pilot counter-assay, permissive growth control for S. cerevisiae lifespan shortening project (AID 705;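 active = growth inhibition above 25% in both replicates, a cutoff set 3 SD above the mean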); settings: OD615, 24 h, at 10 µM, hits give high values
Method in brief: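 Material: engineered DeaD yeast; compound dosing: one dose 10 µM, DMSO 0.25% final; measure: yeast growth inhibition indicated by reduced 24 h OD615; detection: OD615 turbidity read; incubation: cells pre-grown 4 h, then 24 h compound exposure, 30 °C humidified; medium: permissive synthetic complete medium with raffinose and galactose carbon sources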

[2] = Restrictive medium S. cerevisiae growth inhibition, OD615, pilot screen of yeast lifespan reduction project, restrictive growth control (AID 706;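 active = growth inhibition above a set limit, 3 SD over mean compound inhibition, in both replicates, cut at about 43% in these data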;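 note: modified DeaD lifespan yeast strain shifted to restrictive glucose medium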); settings: OD615, 48 h, at 10 µM, hits give high values
Method in brief: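 material = engineered S. cerevisiae DeaD strain | medium = glucose-based CSMM-D restrictive medium | times = 4 h pre-incubation, 48 h exposure at 30 °C | technique = OD615 absorbance reading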

[3] = viability gain of MRP-1-high H69AR cells under doxorubicin, pilot screen, MRP-1 activator project, CellTiter-Glo, duplicate (AID 807); settings: H69AR viability with doxorubicin, CellTiter-Glo luminescence; at 10 µM; hits give high values;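 note: compound pretreatment 18-22 h then 72 h combined with doxorubicin; 0% = doxorubicin alone and 100% = vehicle without doxorubicin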
[4] = growth suppression of beta-catenin knockout HCT116, pilot screen, human colon tumor cells (AID 823;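 active = cell viability at or below a set limit in both duplicate runs, the limit being the all-compound median minus 4 SD, cut at about 23% in these data, passing the limit was not always enough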;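 note: 0% = wells killed by 20 µM Hyamine and 100% = untreated DMSO cell wells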); settings: CellTiter-Glo, 60 h, at 10 µM, hits give low values
[5] = growth suppression of PTEN-deleted HCT116, pilot screen, cell-based, HCT116 clonal line, CellTiter-Glo (AID 824;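 active = viability at or below 27.92% in each of two runs, the all-compound median minus 4 SD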;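 note: 0% = 20 µM Hyamine control and 100% = vehicle cell control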); settings: 60 h, at 10 µM, hits give low values
[6] = inhibitors of the yeast RAM network, pilot screen, dse1pr::URA3 reporter, 5-FOA selection (AID 869;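 active = inhibition over a set limit, the all-compound mean plus 3 SD, in both replicate runs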;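 note: 0% = DMSO wells with no growth and 100% = 10 µM 1-NA-PP1 with full growth; RAM network block rescues cells from 5-FOA so hits raise OD615 growth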); settings: S. cerevisiae dse1pr::URA3 5-FOA growth, OD615, 2 d; at 10 µM; hits give high values; strain carries analog-sensitive mutant Cbk1 kinase
[7] = RAM signaling pathway blockade in yeast – S. cerevisiae, Pdr1DBD-CYC8 efflux-inhibited sensitized strain, primary screen (AID 1298;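 active = RAM network inhibition above 8.4% in each of two replicates, 3 SD over the compound average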;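 note: 0% = DMSO untreated cells without growth and 100% = 10 µM 1-NA-PP1 full growth; higher means more yeast growth rescued from 5-FOA killing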); settings: S. cerevisiae cbk1-as DSE1-URA3 strain, 5-FOA growth OD615, 2 d; at 50 µM; hits give high values

Row | SMILES | growth inhibition [1] | growth inhibition [2] | viability increase [3] | viability [4] | viability [5] | inhibition [6] | RAM network inhibition [7]
1 | CCOC(=O)N1CCN(C(=O)c2cc(C)no2)CC1 | -9.98% | -7.27% | 1.34% | 104% | 109% | 1.04% | 2.19%
2 | CCOc1ccc(-c2nnc3ccc(SCC(=O)N4CCCCC4)nn23)cc1 | -0.225% | 9.67% | -4.24% | 110% | 101% | 2.06% | 1.25%
3 | Clc1ccccc1CSc1nnc(-c2cccnc2)n1Cc1ccco1 | 2.38% | 23.5% | -4.89% | 90.4% | 91% | 1.38% | 4.7%
4 | O=C(CSc1ccccn1)c1ccc2c(c1)OCO2 | -3.07% | 9.94% | -0.21% | 99.2% | 96.2% | 0.92% | 2.86%
5 | CC1Cc2nc(SCC(=O)NCc3ccco3)n(-c3ccccc3)c(=O)c2S1 (stereo unspecified) | -6.6% | -7.02% | -4.56% | 103% | 99% | 0.405% | 6.31%
6 | C=CCSC1=N/C(=C\c2ccsc2)C(=O)S1 | 7.03% | 27.8% | -2.48% | 98.1% | 93% | 0.475% | 0.97%
7 | CCOC(=O)c1csc(NC(=O)c2ccccc2)n1 | -6.33% | 0.485% | 4.7% | 101% | 99.7% | 0.115% | -2.57%
8 | COc1ccccc1CNC(=O)C1CCN(S(=O)(=O)c2cccc3cccnc23)CC1 | 5.11% | 0.02% | -1.41% | 108% | 97.2% | -0.9% | -0.93%
9 | CC(=O)c1ccc(N2CCN(C(=O)c3cc4c(-c5ccccc5F)nn(C)c4s3)CC2)cc1 | 3.9% | 2.33% | -2.9% | 66% | 78% | 2.27% | 6.5%
10 | COc1ccc(NC(=O)NCCCN2CCc3ccccc3C2)cc1 | 3.62% | 0.72% | -2.53% | 97.3% | 98.2% | 1.15% | -1.19%
11 | O=C(Nc1nnc(-c2ccco2)o1)C1CCCCC1 | -17% | -13.8% | -1.58% | 99.1% | 93.2% | 1.52% | 0.58%
12 | CCOC(=O)c1[nH]c(C)c(C(=O)N(CC)CC)c1C | -10.8% | -5.69% | 0.21% | 97% | 107% | 1.27% | -0.57%
13 | CCSc1nnc(NC(=O)c2c(-c3ccccc3Cl)noc2C)s1 | 0.595% | 2.59% | -1.87% | 97.8% | 88.2% | 1.04% | 8.79%
14 | O=C(CNC(=O)c1cnccn1)Nc1ccc(F)c(F)c1F | -8.69% | 2.7% | 1.31% | 99.9% | 92.8% | 2.68% | 7.87%
15 | Cc1nn(-c2ccccc2)c2c1C(c1ccncc1)C(C#N)=C(N)O2 (stereo unspecified) | -12.9% | -0.78% | -0.07% | 92.8% | 89.6% | 0.975% | 4.36%
16 | CCCCN(C)CCC(=O)Nc1ccc(OC)cc1OC | -0.81% | -1.21% | -3.73% | 88.5% | 86.4% | 2.29% | -1.48%
17 | Clc1ccc(CCNc2ncnc3nc[nH]c23)cc1 | 12.7% | 48.5% (active) | 0.89% | 74.7% | 77% | -0.895% | 2.97%
18 | COc1ccc(S(=O)(=O)N(CCc2ccccc2)CC(=O)O)cc1OC | -1.68% | 10.5% | 0.57% | 97.6% | 102% | 1.35% | 1.09%
19 | CC(=O)c1cccc(NC(=O)C2CCCN(S(=O)(=O)c3cccc4cccnc34)C2)c1 (stereo unspecified) | -10.5% | -5.17% | -2.34% | 83.5% | 73.7% | 2.18% | 4.5%
20 | CCOc1ccc(N(CC(=O)NCc2ccc(F)cc2)S(=O)(=O)c2c(C)noc2C)cc1 | -15.6% | -8.36% | -1.36% | 99.3% | 92.8% | 2.25% | 2.84%
21 | O=C(Cn1cnc2c(nnn2-c2ccccc2)c1=O)NCc1ccco1 | 1.43% | 3.14% | -3.77% | 104% | 89.8% | 0.32% | 0.83%
22 | O=C(CCS(=O)NCc1ccccc1)NCc1ccccc1 (stereo unspecified) | -7.98% | -11.4% | -2.13% | 99.7% | 99.9% | 0.425% | 1.51%
23 | COCCOC(=O)C1=C(C)NC2=C(C(=O)CCC2)C1c1ccc(N(C)C)cc1 (stereo unspecified) | -4.38% | -19.9% | -1.53% | 98.6% | 93.4% | 0.975% | 4.47%
24 | O=C(c1ccc(COc2ccccc2Cl)o1)N1CCN(c2ccccc2)CC1 | -15.6% | -13.4% | -4.18% | 61.7% | 69.7% | 2.33% | 5.58%

Row | SMILES | growth inhibition [1] | growth inhibition [2] | viability increase [3] | viability [4] | viability [5] | inhibition [6] | RAM network inhibition [7]
25 | O=C(c1c(Cl)nc2sccn12)N1CCCc2ccccc21 | -2.11% | -6.31% | -0.71% | 100% | 98.2% | 2.37% | 1.4%
26 | COc1ccc(C(=O)Nc2cccc(C(C)=O)c2)cc1S(=O)(=O)N1CCOCC1 | -23.9% | -18.5% | -1.76% | 92% | 96% | 2.08% | 2.08%
27 | Cc1cc(N2CCOCC2)cc(C)[n+]1[O-] | -2.4% | -2.99% | -1.54% | 89.5% | 93.2% | -0.115% | 1.76%
28 | O=C(Cn1cc2c(n1)CCCC2)NCCCN1CCN(Cc2ccccc2)CC1 | -1.54% | -1.17% | -2.71% | 91.5% | 93.2% | 0.61% | -0.1%
29 | O=C(NCc1ccc2c(c1)OCO2)c1nnc(Cc2ccc(Cl)cc2)o1 | -5.43% | 4.12% | 2.05% | 103% | 103% | 2.2% | 5.48%
30 | O=C(OCC(=O)N1CCN(C(=O)c2ccco2)CC1)c1sc2ccccc2c1Cl | -14.3% | -20.1% | -2.74% | 96.3% | 102% | 0.845% | 5.57%
31 | Cc1c(C)n(CC(O)CN2CCCCCC2)c2ccccc12 (stereo unspecified) | -14.9% | -19.6% | -4.25% | 79.6% | 81% | 2.44% | 1.09%
32 | CC(=O)c1ccc(OCCCC(=O)NCC(c2ccco2)N(C)C)cc1 (stereo unspecified) | 4.54% | -0.015% | -4.73% | 68.9% | 85.3% | 0.755% | 1.98%
33 | O=C(O)CCSc1nnc(-c2ccccc2)n1-c1ccccc1 | 4.3% | 50.6% (active) | 0.8% | 94.4% | 98.3% | 1.48% | 0.72%
34 | Cc1ccc(-n2nc3ccc(N)cc3n2)cc1 | -12.9% | 5.77% | -5.26% | 80% | 78.5% | 2.38% | 2.79%
35 | CCn1cc(C(=O)NCC(=O)OC)c2cc(OC)c(OC)cc2c1=O | -6.43% | -18.9% | 0.9% | 105% | 104% | 0.59% | 2.3%
36 | O=C(NC1CCS(=O)(=O)C1)C1CCCCN1S(=O)(=O)c1ccc(Cl)cc1 (stereo unspecified) | -5.22% | -3.24% | -1.52% | 95% | 90.8% | 1.53% | 2.19%
37 | CCCCN(CC)CCNC(=O)Cn1cnc2sc(C)c(S(=O)(=O)N3CCOCC3)c2c1=O | -7.83% | 0.72% | -0.05% | 99.5% | 98.4% | 2.3% | 0.78%
38 | Cn1c(C(C#N)C(=O)Cc2cccc3ccccc23)nc2ccccc21 (stereo unspecified) | -3.6% | -5.02% | -1.14% | 81.5% | 78.9% | 2.59% | 4.32%
39 | CCOc1cccc(C(=O)Nc2cccc(-c3nnc(-c4ccccc4)o3)c2)c1 | -8.09% | 6.69% | -3% | 51.9% | 48.5% | 0.02% | 2.46%
40 | CCCOC(=O)c1ccc(-n2nnnc2SCC(=O)N2CCCCC2)cc1 | -11.6% | -5.64% | -0.35% | 80.3% | 86% | 0.595% | 0.04%
41 | CCc1ccc(-c2nc(C(N)=O)c3[nH]c(=O)n(-c4ccccc4OC)c3n2)cc1 | -5.67% | -2.13% | -8.43% | 15.6% (active) | 24% (active) | 2.18% | 10.7%
42 | COc1ccc(NC(C)=O)cc1NC(=O)CSc1nnc(-c2ccncc2)n1C | -5.57% | -7.07% | -1.99% | 96.6% | 106% | 0.24% | 0.2%
43 | CCOC(=O)N1CCC(NC(=O)c2cc3c(-c4ccc(Cl)cc4)nn(C)c3s2)CC1 | -2.75% | -2.64% | -5.61% | 91.4% | 92.1% | -0.04% | 2.43%
44 | Cc1nc(SC(C)C)[nH]c(=O)c1Cc1ccccc1 | -14.9% | -4.47% | -0.89% | 98.4% | 91.8% | 1.1% | 3.52%
45 | CCCc1nnc(SCC(=O)O)n1/N=C/c1ccc2c(c1)OCO2 | 8.88% | 34.1% | -2.31% | 102% | 101% | 0.54% | 0.41%
46 | O=C(CCSc1ccccc1)NCCSc1ccccn1 | -12.8% | -12% | -2.49% | 96.3% | 94.6% | 2.69% | 0.53%
47 | CCN1CCN(c2cc(C)c3cc(NC(=O)c4ccncc4)ccc3n2)CC1 | -8.8% | 1.77% | -4.96% | 82.6% | 79.5% | 1.46% | 1.77%
48 | O=C(CCn1c(=O)oc2ccccc21)Nc1ccc2c(c1)OCCO2 | -3.18% | -9.54% | -3.68% | 103% | 96% | 1.88% | 3.61%
